We go through 9 molecules from paper PMC12392337 (Archives of toxicology, 2022).

The subject of data set [1] is human HepG2 cells overexpressing CYP2A6. As to the kind of experiment: MN assay in HepG2 cells. The class given is cell-based. Particulars: Supplementary Fig. 1.
Data set [2] concerns TK6 cells transduced with CYP2A6, 1A1, 2E1, and 3A4. As to the kind of experiment: NDBA level in cell culture medium by UPLC-MS/MS. The class given is in vitro ADME, human. Particulars: 12.5 μM, 24 h; CYP2A6, 1A1, 2E1, and 3A4 expressed in TK6 cells. The procedure, abridged: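 Cells were incubated 24 h with 12.5 μM test compound; wild-type cells in medium with rat or hamster S9 served as a metabolism reference. Medium was protein-precipitated with acetonitrile, centrifuged 12,000 × g for 5 min and run on C18 UPLC at 40 °C with a water/acetonitrile gradient (0.1% formic acid). Detection was ESI+ MRM at m/z 159.1 > 57.3 (LOD 6.8 nM), expressed relative to wild-type-cell medium (100%).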

Data set [3] has as its system CYP2A6-expressing TK6 cells. As to the kind of experiment: MultiFlow DNA damage assay, γH2A.X formation. The class given is cell-based, human. Particulars: for BMD50 for γH2A.X induction: Bayesian benchmark dose modeling, model-averaged, CES 0.5, 24-h treatment.
Another data set concerns bacteria. To be noted: cited from earlier work.
Data set [4] concerns TK6 cells expressing CYP1A1. The data set is described as follows: In vitro micronucleus assay. The class given is cell-based, human. Particulars: without S9; positive control B(a)P at 1 μM.
A further data set concerns TK6 cells. The data set is described as follows: NDBA distribution between medium and cell lysate by UPLC-MS/MS. The class given is in vitro ADME, human. To be noted: Supplementary Fig. 2.
Data set [5] relates to TK6 cells expressing CYP3A4. As to the kind of experiment: In vitro micronucleus assay. The class given is cell-based, human. Particulars: without S9; positive control lasiocarpine at 0.5 μM.
Data set [6] deals with CYP2A6-expressing TK6 cells. The data set is described as follows: In vitro micronucleus assay. The class given is cell-based, human. To be noted: for %MN response (in words): NDIPA and NDBA at concentrations up to 1 mM; for BMD50 for MN frequency: Bayesian benchmark dose modeling, model-averaged, CES 0.5, 24-h treatment; for genotoxic potency relative to NMPA (BMD50 estimates, both endpoints): MN and γH2A.X BMD50 in CYP2A6-expressing TK6 cells, fold weaker than NMPA.

In data set [7] the test system is CYP2A6-expressing TK6 cells. The data set is described as follows: Cell cycle analysis. The class given is cell-based, human. Particulars: 24 h; for percentage of cells in G2/M phase: vehicle controls 21.6%.
Data set [8] has as its system CYP2A6-expressing TK6 cells. The data set is described as follows: MultiFlow DNA damage assay, nuclear P53. The class given is cell-based, human. Particulars: 24 h; for nuclear P53 response (in words): concentrations studied; for increase in nuclear P53 vs vehicle control: 100 μM.
For data set [9], the system named is CYP2A6-expressing TK6 cells. As to the kind of experiment: Relative cytotoxicity. The class given is cell-based, human. Particulars: for cytotoxicity at the highest concentration tested: 24 h, data not shown.
Data set [10] concerns TK6 cells expressing CYP2A6. The data set is described as follows: TK and HPRT gene mutation test. The class given is cell-based, human. To be noted: Supplementary Table 1.
The subject of data set [11] is Salmonella typhimurium expressing human CYP2A6. Particulars: cited from earlier work.
Data set [12] concerns TK6 cells expressing CYP2E1. The data set is described as follows: In vitro micronucleus assay. To be noted: without S9; positive control NDMA at 10 μM. The class given is cell-based, human.
The test system of a further data set is rats. To be noted: cited from earlier work.
The conditions of data set [13]: 20 °C; no reference given; cited from earlier work.
In data set [14] the test system is Chinese hamster V79 cells. To be noted: exogenous microsomal activation system; ref Kuroki et al. 1977; cited from earlier work.
For another data set, the system named is wild-type TK6 cells. As to the kind of experiment: MultiFlow DNA damage assay, γH2A.X formation. To be noted: positive control at 25 and 50 ng/ml. The class given is cell-based, human.

Structures are written as SMILES. Where two headings read alike, the source gives them in different places. Some results are limits rather than exact numbers.

With `CCCCN(CCCC)N=O` [NDBA, N-nitrosodibutylamine], the “%MN frequencies (in words)” value in data set [1] is “did not increase %MN frequencies”. Besides, in data set [2], the “metabolism of NDBA (amount in medium vs wild-type TK6 cells)” value is recorded as “did not efficiently metabolize NDBA”. Besides, the “BMD50 for γH2A.X induction” value in data set [3] is “could not be estimated”. For the same molecule, in the data set with bacteria (ref Bonfanti et al. 1990), the Ames test result is listed as “positive”. In the data set with bacteria (with metabolic activation by rodent S9, ref Inami et al. 2009), the Ames test result is listed as “positive”. Also, in data set [4], the “MN formation (in words)” value is listed as “no effect”. Moreover, in the data set with TK6 cells, the “NDBA in the cell culture medium (in words)” value was “most of the NDBA remains in the cell culture medium” and the “amount of NDBA in the cell lysate (in words)” value is listed as “only a very limited amount of NDBA is found in the cell lysate”. Moreover, the “MN formation (in words)” value in data set [5] is reported as “no effect”. For the same molecule, the “%MN response (in words)” value in data set [6] (24 h) is “did not cause any significant increase”. In addition, the “BMD50 for MN frequency” value in [6] is “could not be estimated”. For the same molecule, in data set [7] (1 mM), the “G2/M phase cell cycle arrest (in words)” value is “did not cause G2/M phase cell cycle arrest”, the “percentage of cells in G2/M phase (in words)” value is “decreased” and the “percentage of cells in the sub-G1 phase (in words)” value is recorded as “significantly increased”. The “nuclear P53 response (in words)” value in data set [8] is listed as “did not cause an increase”. Moreover, the relative nuclei count in data set [9] (1 mM, CYP2A6-expressing TK6 cells) was 50%. In data set [10], the “TK or HPRT gene mutations (in words)” value is “did not induce TK or HPRT gene mutations”. Besides, in [11] (ref Fujita and Kamataki 2001), the “mutagenicity in the Ames test with metabolic activation by CYP2A6 or CYP1A1” value is on record as “mutagenic”. The “MN formation (in words)” value in data set [12] was “no effect”.
Consider `CCN(CC)N=O` [NDEA, N-nitrosodiethylamine], for which, in data set [3] (6.25 μM (lowest concentration tested), 24 h), the “γH2A.X increase over control” value was 1.5 fold. In addition, the “γH2A.X fluorescence signal increase over the controls” value in [3] (100 μM, 24 h) was found to be 2.7 fold. Besides, the Ames test result with bacteria (ref Aiub et al. 2003) was “positive”. Further, in [6] (100 μM, 24 h), the “increase in %MN” value was 2.6 fold. The “%MN response (in words)” value in data set [6] (24 h) is given as “concentration-dependent increases”. Also, the “genotoxic potency relative to NMPA (BMD50 estimates, both endpoints)” value (“genotoxic potency relative to NMPA” for short) in data set [6] is “more than tenfold less genotoxic”. Moreover, in data set [7] (100 μM), the “percentage of cells in G2/M phase” value came to 25.1%. Also, in data set [7], the “G2/M phase cell cycle arrest (in words)” value is listed as “resulted in G2/M phase cell cycle arrest” and the “percentage of cells in S phase (in words)” value is reported as “concurrent decrease”. In addition, in data set [8], the “increase in nuclear P53 vs vehicle control” value is 1.7 fold, the “lowest observed adverse effect level (LOAEL) for nuclear P53 increase” value was found to be 25 µM and the “nuclear P53 response (in words)” value was “concentration-dependent increases”. Further, in data set [9] (CYP2A6-expressing TK6 cells), the “cytotoxicity at the highest concentration tested” value was 15–30%.
As for `CC(C)N(N=O)C(C)C` [NDIPA, N-nitrosodiisopropylamine], in data set [3], the “BMD50 for γH2A.X induction” value is on record as “could not be estimated”. Also, in [6] (24 h), the “%MN response (in words)” value is “did not cause any significant increase”. In addition, the “BMD50 for MN frequency” value in data set [6] is reported as “could not be estimated”. The “nuclear P53 response (in words)” value in data set [8] is “did not cause an increase”. Moreover, the cytotoxicity entry in data set [9] (concentrations up to 1 mM, cell line not given) was “not cytotoxic”. Besides, the “mean tumor induction period” value with rats (25 mg/kg dosing group, ref Lijinsky and Taylor 1979) is on record as 770 days; in the data set with rats (50 mg/kg dosing group, ref Lijinsky and Taylor 1979), 430 days. Also, the carcinogenicity result in the data set with rats (Sprague–Dawley rats, ref Lijinsky and Taylor 1979) is “weak carcinogen”.
As to `CN(C)N=O` [NDMA, N-nitrosodimethylamine, reference compound], in the data set with bacteria (ref Aiub et al. 2003), the Ames test result is “positive”. Moreover, the vapor pressure in data set [13] is reported as greater than 1 mm Hg. Also, in [12], the “MN formation (in words)” value was “significant increases in MN formation”.
As for `CCN(N=O)C(C)C` [NEIPA, N-nitrosoethylisopropylamine], in data set [3] (24 h treatment with nitrosamine), the “γH2A.X response (in words)” value was “concentration-dependent increase”. Besides, the “increase in %MN” value in [6] (100 μM, 24 h) worked out at 3.6 fold. In addition, the “%MN response (in words)” value in [6] (24 h) is reported as “concentration-dependent increases”. In addition, the “genotoxic potency relative to NMPA” value in data set [6] is recorded as “more than tenfold less genotoxic”. In data set [7] (100 μM), the “percentage of cells in G2/M phase” value is given as 27.0%. Moreover, in data set [7], the “G2/M phase cell cycle arrest (in words)” value is given as “resulted in G2/M phase cell cycle arrest” and the “percentage of cells in S phase (in words)” value is reported as “concurrent decrease”. Besides, in data set [8], the “increase in nuclear P53 vs vehicle control” value came out at 1.5 fold, the “lowest observed adverse effect level (LOAEL) for nuclear P53 increase” value turned out to be 12.5 µM and the “nuclear P53 response (in words)” value is reported as “concentration-dependent increases”. Besides, in data set [9] (CYP2A6-expressing TK6 cells), the “cytotoxicity at the highest concentration tested” value is given as 15–30%.
For the molecule `CN(CCCC(=O)O)N=O` [NMBA, N-nitroso-N-methyl-4-aminobutanoic acid], in data set [3] (24 h, increased signals only above this concentration), the “concentration producing increased γH2A.X signals” value is on record as “above 100 μM”. The “%MN response (in words)” value in [6] (24 h) was “concentration-dependent increases”. Further, in [6], the “genotoxic potency relative to NMPA” value is recorded as “more than 100 fold”. In addition, the “percentage of cells in G2/M phase” value in [7] (400 μM) was found to be 24.3%. Also, in data set [7], the “G2/M phase cell cycle arrest (in words)” value is listed as “resulted in G2/M phase cell cycle arrest” and the “percentage of cells in S phase (in words)” value was “concurrent decrease”. Besides, in data set [8], the “nuclear P53 response (in words)” value is recorded as “did not cause an increase”. Moreover, in [9] (CYP2A6-expressing TK6 cells), the “cytotoxicity at the highest concentration tested” value is on record as 15–30%. In addition, the carcinogenicity entry in the data set with rats (rats, large doses in drinking water, ref Lijinsky et al. 1983) is given as “caused only bladder cancer”.
Consider `CN(N=O)c1ccccc1` [NMPA, N-nitrosomethylphenylamine], for which, in [14], the “mutagenicity in V79 cells” value is “not mutagenic”. Besides, the “γH2A.X increase over control” value in data set [3] (0.625 μM, 24 h) turned out to be 1.3 fold. For the same molecule, in [3], the “BMD50 for γH2A.X induction” value stood at 1.1 µM. Besides, the “mutagenicity in a standard Ames test” value in the data set on bacteria (ref Koepke et al. 1990) is “not mutagenic”. Moreover, the “increase in %MN” value in [6] (2.5 μM, 24 h) is 2.0 fold. Also, the “%MN in treated cells relative to controls” value in data set [6] (10 μM (highest concentration tested), 24 h) is 2.8 fold. Besides, the “%MN response (in words)” value in data set [6] (24 h) is “concentration-dependent increases”. For the same molecule, the “BMD50 for MN frequency” value in data set [6] turned out to be 2.2 µM. Moreover, the “percentage of cells in G2/M phase” value in data set [7] (10 μM) stood at 32.9%. In addition, in [7], the “G2/M phase cell cycle arrest (in words)” value is on record as “resulted in G2/M phase cell cycle arrest” and the “percentage of cells in S phase (in words)” value is “concurrent decrease”. In data set [8], the “lowest observed adverse effect level (LOAEL) for nuclear P53 increase” value was determined as 1.25 µM and the “nuclear P53 response (in words)” value is on record as “concentration-dependent increases”. Besides, the vapor pressure in data set [13] is given as greater than 1 mm Hg. For the same molecule, the “cytotoxicity at the highest concentration tested” value in [9] (CYP2A6-expressing TK6 cells) is reported as 15–30%. Further, the carcinogenicity result in the data set with rats (rats, ref Kroeger-Koepke et al. 1983) is on record as “potent esophageal carcinogen”. Also, the “mutagenicity in Salmonella typhimurium expressing human CYP2A6” value in data set [11] (ref Kushida et al. 2000) is “mutagenic”.
`C/C=C(/C)C(=O)O[C@H]1CCN2CC=C(COC(=O)[C@@](O)([C@H](C)OC)C(C)(C)O)[C@H]12` [lasiocarpine, Lasiocarpine, reference compound]: in data set [5], the “MN formation (in words)” value is reported as “significant increases in MN formation”.
Turning to `CO[C@@]12[C@H](COC(N)=O)C3=C(C(=O)C(C)=C(N)C3=O)N1C[C@@H]1N[C@@H]12` [mitomycin C, reference compound], the “γH2A.X response (in words)” value in data set [3] (positive control at 25 and 50 ng/ml) is given as “robust increase”; with wild-type TK6 cells, “robust increase”.
